Data reported in ChEMBL document CHEMBL1255453, “Affinity of ceftaroline and other beta-lactams for penicillin-binding proteins from Staphylococcus aureus and Streptococcus pneumoniae” (Antimicrob Agents Chemother, 2010).
Converted amounts (≈) assume the structure as drawn.

Key:
[1] = Binding affinity to methicillin-resistant, heteroresistant vancomycin-intermediate, beta-lactamase-negative Staphylococcus aureus 873 PBP3 by competitive binding assay
MecA [2] = molecular target: T1, MecA (Staphylococcus aureus, UniProt Q7DHH4); test: Binding affinity to methicillin-resistant, vancomycin-intermediate, beta-lactamase-positive Staphylococcus aureus 1287 PBP2a by competitive binding assay
T1 sequence (Q7DHH4 whole entry): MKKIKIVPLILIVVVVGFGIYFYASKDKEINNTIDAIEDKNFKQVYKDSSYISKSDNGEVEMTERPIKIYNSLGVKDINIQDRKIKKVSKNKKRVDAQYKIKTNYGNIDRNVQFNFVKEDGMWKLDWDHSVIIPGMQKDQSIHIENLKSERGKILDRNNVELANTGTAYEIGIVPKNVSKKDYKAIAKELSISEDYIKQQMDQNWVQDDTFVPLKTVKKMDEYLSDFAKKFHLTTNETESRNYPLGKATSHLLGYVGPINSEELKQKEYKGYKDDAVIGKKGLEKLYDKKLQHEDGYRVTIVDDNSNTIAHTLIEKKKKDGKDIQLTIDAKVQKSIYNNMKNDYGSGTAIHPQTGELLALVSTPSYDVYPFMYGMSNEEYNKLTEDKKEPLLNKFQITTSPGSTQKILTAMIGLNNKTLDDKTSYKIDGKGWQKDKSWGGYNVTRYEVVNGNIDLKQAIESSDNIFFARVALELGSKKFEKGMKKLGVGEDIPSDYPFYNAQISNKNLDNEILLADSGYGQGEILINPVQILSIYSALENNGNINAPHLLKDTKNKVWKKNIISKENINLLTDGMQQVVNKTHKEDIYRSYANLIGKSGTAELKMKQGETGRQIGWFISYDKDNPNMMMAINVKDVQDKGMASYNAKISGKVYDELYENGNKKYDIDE
Outline: (§1)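 MRSA grown in brain heart infusion and harvested in exponential phase (OD600 0.3–0.4). Membranes prepared by lysozyme/lysostaphin/DNase, freeze-thaw and sonication, then ultracentrifugation. Membranes preincubated with clavulanic acid 1 mg/ml to saturate PBPs other than PBP2a. Then β-lactam 10 min at 37°C and Bocillin FL 40 μg/ml, 15 min at 37°C. SDS-PAGE fluorescence; IC50 = 50% inhibition of Bocillin FL binding; 3 isolations.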

[3] = Binding affinity to methicillin-, vancomycin-susceptible Staphylococcus aureus ATCC 29213 PBP3 by competitive binding assay
Outline: (§2)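 MSSA grown in brain heart infusion broth and harvested at OD600 0.3–0.4. Lysed with lysozyme, lysostaphin, DNase I, freeze-thaw and sonication; membranes collected at 100,000 × g. Membranes (100 μg protein) incubated with β-lactam 10 min at 37°C, then Bocillin FL 40 μg/ml, 15 min at 37°C. SDS-PAGE, fluorescence at 520 nm. IC50 is 50% inhibition of Bocillin FL binding; 3 membrane isolations.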

[4] = Binding affinity to against methicillin-, daptomycin-resistant, vancomycin-intermediate, beta-lactamase-positive Staphylococcus aureus 25 PBP3 by competitive binding assay
Outline: (§3)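 MRSA strain harvested in stationary phase (OD600 >2.00). Membranes prepared by enzymatic lysis, freeze-thaw, sonication and ultracentrifugation, then preincubated with clavulanic acid 1 mg/ml. β-Lactam competition 10 min at 37°C, then Bocillin FL 40 μg/ml, 15 min at 37°C. SDS-PAGE, 520 nm imaging; IC50 = 50% inhibition of Bocillin FL labeling; 3 membrane isolations.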

[5] = Binding affinity to methicillin-, linezolid-resistant, vancomycin-intermediate, beta-lactamase-positive Staphylococcus aureus 2149A PBP1 by competitive binding assay
Streptococcus pneumoniae [6] = test: Antibacterial activity against penicillin-resistant Streptococcus pneumoniae 3413 by macrodilution method; format: functional
Outline: (§4)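 CLSI broth macrodilution MICs. The S. aureus set is 5 MRSA strains (hVISA, VISA, VRSA) plus 1 MSSA. The S. pneumoniae set is 7 clonally unrelated clinical isolates, categorised by penicillin G against 2006 CLSI M100-S17 criteria (resistant ≥2 μg/ml, susceptible ≤0.06 μg/ml).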

[7] = Binding affinity to methicillin-, vancomycin-resistant, beta-lactamase-positive Staphylococcus aureus 510 PBP2 by competitive binding assay
[8] = Binding affinity to methicillin-, linezolid-resistant, vancomycin-intermediate, beta-lactamase-positive Staphylococcus aureus 2149A PBP2 by competitive binding assay
[9] = Binding affinity to methicillin-resistant, vancomycin-intermediate, beta-lactamase-positive Staphylococcus aureus 1287 PBP2 by competitive binding assay
[10] = Binding affinity to methicillin-, vancomycin-susceptible Staphylococcus aureus ATCC 29213 PBP2 by competitive binding assay; outline: as §2
[11] = Binding affinity to methicillin-resistant, heteroresistant vancomycin-intermediate, beta-lactamase-negative Staphylococcus aureus 873 PBP2 by competitive binding assay
[12] = Binding affinity to methicillin-resistant, heteroresistant vancomycin-intermediate, beta-lactamase-negative Staphylococcus aureus 873 PBP4 by competitive binding assay
[13] = Binding affinity to against methicillin-, daptomycin-resistant, vancomycin-intermediate, beta-lactamase-positive Staphylococcus aureus 25 PBP1 by competitive binding assay; outline: as §3
Streptococcus pneumoniae [14] = test: Antibacterial activity against penicillin-resistant Streptococcus pneumoniae 1564 by macrodilution method; format: functional; outline: as §4
MecA [15] = molecular target: T1, MecA; test: Binding affinity to methicillin-resistant, heteroresistant vancomycin-intermediate, beta-lactamase-negative Staphylococcus aureus 873 PBP2a by competitive binding assay; outline: as §1
[16] = Binding affinity to methicillin-resistant, heteroresistant vancomycin-intermediate, beta-lactamase-negative Staphylococcus aureus 873 PBP1 by competitive binding assay
[17] = Binding affinity to against methicillin-, daptomycin-resistant, vancomycin-intermediate, beta-lactamase-positive Staphylococcus aureus 25 PBP2 by competitive binding assay; outline: as §3
Staphylococcus aureus [18] = test: Antibacterial activity against methicillin-, daptomycin-resistant, vancomycin-intermediate, beta-lactamase-positive Staphylococcus aureus 25 by macrodilution method; format: functional; outline: as §4
MecA [19] = molecular target: T1, MecA; test: Binding affinity to against methicillin-, daptomycin-resistant, vancomycin-intermediate, beta-lactamase-positive Staphylococcus aureus 25 PBP2a by competitive binding assay; outline: as §3
[20] = Binding affinity to methicillin-resistant, vancomycin-intermediate, beta-lactamase-positive Staphylococcus aureus 1287 PBP3 by competitive binding assay
[21] = Binding affinity to methicillin-, linezolid-resistant, vancomycin-intermediate, beta-lactamase-positive Staphylococcus aureus 2149A PBP4 by competitive binding assay
Streptococcus pneumoniae [22] = test: Antibacterial activity against penicillin-susceptible Streptococcus pneumoniae 1076 by macrodilution method; format: functional; outline: as §4
Streptococcus pneumoniae [23] = test: Antibacterial activity against penicillin-resistant Streptococcus pneumoniae 1394 by macrodilution method; format: functional; outline: as §4
[24] = Binding affinity to methicillin-, linezolid-resistant, vancomycin-intermediate, beta-lactamase-positive Staphylococcus aureus 2149A PBP3 by competitive binding assay
MecA [25] = molecular target: T1, MecA; test: Binding affinity to methicillin-, vancomycin-resistant, beta-lactamase-positive Staphylococcus aureus 510 PBP2a by competitive binding assay; outline: as §1
Staphylococcus aureus [26] = test: Antibacterial activity against methicillin-, linezolid-resistant, vancomycin-intermediate, beta-lactamase-positive Staphylococcus aureus 2149A by macrodilution method; format: functional; outline: as §4

SMILES: CC1(C)S[C@@H]2[C@H](NC(=O)Cc3ccccc3)C(=O)N2[C@H]1C(=O)O [PENICILLIN G]
- IC50 [1]: 0.03 µg/mL (≈ 0.0897 µM)
- IC50 (MecA [2]): 12 µM
- IC50 [3]: 1 µg/mL (≈ 2.99 µM)
- IC50 [4]: 0.5 µg/mL (≈ 1.5 µM)
- IC50 [5]: 2 µg/mL (≈ 5.98 µM)
- MIC (Streptococcus pneumoniae [6]): 4 µg/mL (≈ 12 µM)
- IC50 [7]: 64 µg/mL (≈ 191 µM)
- IC50 [8]: > 128 µg/mL
- IC50 [9]: 4 µg/mL (≈ 12 µM)
- IC50 [10]: 8 µg/mL (≈ 23.9 µM)
- IC50 [11]: 0.5 µg/mL (≈ 1.5 µM)
- IC50 [12]: > 128 µg/mL
- IC50 [13]: 0.5 µg/mL (≈ 1.5 µM)
- MIC (Streptococcus pneumoniae [14]): 16 µg/mL (≈ 47.8 µM)
- IC50 (MecA [15]): 191 µM
- IC50 [16]: 0.5 µg/mL (≈ 1.5 µM)
- IC50 [17]: 1 µg/mL (≈ 2.99 µM)
- MIC (Staphylococcus aureus [18]): 64 µg/mL (≈ 191 µM)
- IC50 (MecA [19]): 12000 nM
- IC50 [20]: 0.25 µg/mL (≈ 0.748 µM)
- IC50 [21]: > 128 µg/mL
- MIC (Streptococcus pneumoniae [22]): 0.03 µg/mL (≈ 0.0897 µM)
- MIC (Streptococcus pneumoniae [23]): 4 µg/mL (≈ 12 µM)
- IC50 [24]: 2 µg/mL (≈ 5.98 µM)
- IC50 (MecA [25]): 191000 nM
- MIC (Staphylococcus aureus [26]): 64 µg/mL (≈ 191 µM)

SMILES: CO/N=C(\C(=O)N[C@@H]1C(=O)N2C(C(=O)O)=C(COC(C)=O)CS[C@H]12)c1csc(N)n1 [CEFOTAXIME]
- IC50 [1]: 0.25 µg/mL (≈ 0.549 µM)
- IC50 (MecA [2]): 4.39 µM
- IC50 [3]: 1 µg/mL (≈ 2.2 µM)
- IC50 [4]: 1 µg/mL (≈ 2.2 µM)
- IC50 [5]: 4 µg/mL (≈ 8.78 µM)
- MIC (Streptococcus pneumoniae [6]): 2 µg/mL (≈ 4.39 µM)
- IC50 [7]: 0.25 µg/mL (≈ 0.549 µM)
- IC50 [8]: 1 µg/mL (≈ 2.2 µM)
- IC50 [9]: 1 µg/mL (≈ 2.2 µM)
- IC50 [10]: 0.25 µg/mL (≈ 0.549 µM)
- IC50 [11]: 0.5 µg/mL (≈ 1.1 µM)
- IC50 [12]: > 128 µg/mL
- IC50 [13]: 16 µg/mL (≈ 35.1 µM)
- MIC (Streptococcus pneumoniae [14]): 32 µg/mL (≈ 70.3 µM)
- IC50 (MecA [15]): > 281 µM
- IC50 [16]: 2 µg/mL (≈ 4.39 µM)
- IC50 [17]: 2 µg/mL (≈ 4.39 µM)
- MIC (Staphylococcus aureus [18]): > 64 µg/mL
- IC50 (MecA [19]): 1100 nM
- IC50 [20]: 1 µg/mL (≈ 2.2 µM)
- IC50 [21]: > 128 µg/mL
- MIC (Streptococcus pneumoniae [22]): 0.03 µg/mL (≈ 0.0659 µM)
- MIC (Streptococcus pneumoniae [23]): 4 µg/mL (≈ 8.78 µM)
- IC50 [24]: 2 µg/mL (≈ 4.39 µM)
- IC50 (MecA [25]): 2200 nM
- MIC (Staphylococcus aureus [26]): 32 µg/mL (≈ 70.3 µM)

SMILES: CO/N=C(\C(=O)N[C@@H]1C(=O)N2C(C(=O)O)=C(CSc3nc(=O)c(O)nn3C)CS[C@H]12)c1csc(N)n1 [CEFTRIAXONE]
- IC50 [1]: 0.25 µg/mL (≈ 0.451 µM)
- IC50 (MecA [2]): 3.61 µM
- IC50 [3]: 1 µg/mL (≈ 1.8 µM)
- IC50 [4]: 1 µg/mL (≈ 1.8 µM)
- IC50 [5]: 4 µg/mL (≈ 7.21 µM)
- MIC (Streptococcus pneumoniae [6]): 2 µg/mL (≈ 3.61 µM)
- IC50 [7]: 0.25 µg/mL (≈ 0.451 µM)
- IC50 [8]: 1 µg/mL (≈ 1.8 µM)
- IC50 [9]: 1 µg/mL (≈ 1.8 µM)
- IC50 [10]: 0.25 µg/mL (≈ 0.451 µM)
- IC50 [11]: 0.5 µg/mL (≈ 0.902 µM)
- IC50 [12]: > 128 µg/mL
- IC50 [13]: 16 µg/mL (≈ 28.9 µM)
- MIC (Streptococcus pneumoniae [14]): 32 µg/mL (≈ 57.7 µM)
- IC50 (MecA [15]): > 231 µM
- IC50 [16]: 2 µg/mL (≈ 3.61 µM)
- IC50 [17]: 2 µg/mL (≈ 3.61 µM)
- MIC (Staphylococcus aureus [18]): > 64 µg/mL
- IC50 (MecA [19]): 451 nM
- IC50 [20]: 1 µg/mL (≈ 1.8 µM)
- IC50 [21]: > 128 µg/mL
- MIC (Streptococcus pneumoniae [22]): 0.03 µg/mL (≈ 0.0541 µM)
- MIC (Streptococcus pneumoniae [23]): 2 µg/mL (≈ 3.61 µM)
- IC50 [24]: 2 µg/mL (≈ 3.61 µM)
- IC50 (MecA [25]): 1800 nM
- MIC (Staphylococcus aureus [26]): 64 µg/mL (≈ 115 µM)
